Measurements published in the EternaBench riboswitch data.

Tested on: MS2 coat protein
Test: apparent Kd, MS2 coat protein; higher = weaker binding; RNA-MaP array; FMN 200 µM where present
In short: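 The apparent Kd is reported as the median of filtered per-cluster binding-curve fits. To get these curves, designs transcribed by stalled E. coli RNA polymerase on Illumina sequencing-chip clusters were titrated with SNAP-549-labelled MS2 coat protein from 0.7 or 1.5 nM, doubling to 3 µM. Titrations were run without and then with constant ligand in 100 mM Tris-HCl pH 7.5, 80 mM KCl, 4 mM MgCl2, BSA, DTT, yeast tRNA and Tween-20, and green signal was normalised to red-channel RNA signal and control-cluster median Fmax.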

[1] = designed as: OFF switch for flavin mononucleotide, no ligand
[2] = ligand present: flavin mononucleotide, designed as: OFF switch for flavin mononucleotide
[3] = designed as: ON switch for flavin mononucleotide, no ligand
[4] = ligand present: flavin mononucleotide, designed as: ON switch for flavin mononucleotide

Row | Sequence | apparent Kd [1] [nM] | apparent Kd [2] [nM] | apparent Kd [3] [nM] | apparent Kd [4] [nM]
1 | UGUCGGAGCAGAGGAUAUUACAUGAGGAUCACCCAUGUAUGAACCAAUACCUGGAAACAGCAAUGUAAGAAGGCUGCUCCGACA | 12.5 | 141 |  | 
2 | AAAAUCUAUUGAGGAUAUCGUUCUUAAAGAGAAUGAGAAGGCAAACAAUCAUGAGGACAUGAGGAUCACCCAUGUUGUGACCAU |  |  | 19.9 | 10.3
3 | AACUAGCUAGGAUAUACAUGAGGAUCACCCAUGUAAAAAAAAAAAAAAAGAUAUAUAUGUAGAAGGAGCUAGUA | 33.7 | 44.9 |  | 
4 | AUUAAACAUGAGGAUCACCCAUGUCAACAAAGUCGAGGAUAUGGGCAUAUUAUCUUAUUACCAGAAGGCGAAUAAU |  |  | 390 | 44
5 | GCAAAGCCUGACAUGAGGAUCACCCAUGUUAGAUUGUUAUGUCAGGAUAUUGUCUAGAAACUAGACAAGAAGGGAUGCUUUGCU |  |  | 421 | 25.3
6 | UGAUAGGACAGAGGAUAUACGUGCUAGAGAUACUAGCUAAUAAUCCUUACAUGAGGAUCACCCAUGUAGAAGGCUGUCCUAUCU | 19.5 | 45.5 |  | 
7 | GCCGGUUCCCUAGGAUAUGUACAUGAGGAUCACCCAUGUGCUUCUAGAGCCGGAGCAGGGCAUGUACAGAAGGAGGGUCGACCC | 6.47 | 7.39 |  | 
8 | UUGGACGUCGUAGGAUAUGUAGGAUAUUCCUACAUGAGGAUCACCCAUGUUGACAUGGAAGAAGGACAGAGGGACGAUGUCCAU |  |  | 454 | 11.6
9 | AGAUGACGAUGUUAUCUUCGUCGGACAUGAGGAUCACCCAUGUAGGAUAUGCUACUCAAAGAGUAGCAGAAGGACAUGUGUCUU | 37.4 | 245 |  | 
10 | CUUUUGUGAGGAUAUCAGUAGUAAUACAAUAGUAUUACUACUGAGAAGGUACAUGAGGAUCACCCAUGUUCCUC | 17.8 | 21.2 |  | 
11 | GAGAUGUGAGGAUAUCUAGACCGCGGCAGAGCUGCGGUCCGAGAGAAGGCACAUGAGGAUCACCCAUGUGAUGA | 57 | 207 |  | 
12 | AUCCGGAAUGUUAGGAUAUCUUGGCGCCUGUGCUUGGAGAAGGGACAUGAGGAUCACCCAUGUCCUCUCGGAAA | 13.1 | 14.9 |  | 
13 | AGAUCACAUGAGGAUCACCCAUGUCAGGAUAUGAUACUAUGUACUUCGGUACAUAGUAUCAGAAGGGAUAUGAA | 95.2 | 193 |  | 
14 | UCAAAGAGAUCGAAUGGGAGGCGUAAGGAUAUGCACAUGAGGAUCACCCAUGUCUACGAAAGUAGGCAGAAGGUACGCGGGAUU |  |  | 315 | 34.2
15 | AUACCUUAUGAGAAGGCGGUCAUGAAACAUGAUCGAGGAUAUCAUGUAAACAUGAGGAUCACCCAUGUAUGGGUAUUAUGGUAA |  |  | 44.8 | 10.2
16 | UGAUAGGACAGAGGAUAUGCCGAUAGGCUCUACUAUCGAAGAAUCCUCACAUGAGGAUCACCCAUGUAGAAGGCUGUCCUAUCU | 19.1 | 48 |  | 
17 | GCGGUACAUGAGGAUCACCCAUGUCAGGAUAUCCGCUGUUUGUCGUUUGGCGGGCGGUGGAGAAGGGACCUCGC | 90 | 93 |  | 
18 | GUUUAGUGAGGAUAUGUGGCAUCGAUCGAGCGCGGUCGGCUACAGAAGGCACAUGAGGAUCACCCAUGUUUCUC | 39.5 | 413 |  | 
19 | AAUAAACUCACAGGAUAUAGCAGAGGUCGCGUAAACUUACAGGCGACGAUGCUAGAAGGGUGACCACAUGAGGAUCACCCAUGU |  |  | 871 | 118
20 | AUAUGAAAGAUAGGAUAUACUGAGGUUGAAUGGGUAGAAGGAUCGAUAGUGGAGAAUACAUGAGGAUCACCCAUGUUGUGGAUU |  |  | 828 | 353
21 | UUAUUUAGGUAGGAUAUCGAUACCAAUCCCUAUCGAGAAGGGUCUACAUGAGGAUCACCCAUGUUAGCAUGUUU | 20.1 | 21.1 |  | 

Row | Sequence | apparent Kd [1] [nM] | apparent Kd [2] [nM] | apparent Kd [3] [nM] | apparent Kd [4] [nM]
22 | CUCAUGUGAGGAUAUGUGAUCUGCCUUCUAUGUAGAUGAUCACAGAAGGCACAUGAGGAUCACCCAUGUAGAUC | 119 | 23.4 |  | 
23 | GCUGCGCGAGGAUAUGCGGUUUGCGCUGUGGCCCGUGGCGUACAUGAGGAUCACCCAUGUAGAAGGCGUGUGGG | 22.9 | 23.3 |  | 
24 | GUAUCUUAUGAGAAGGCGAUCAUGAAACAUGAUCGAGGAUAUCAUGUAAACAUGAGGAUCACCCAUGUAUGGGUAUUAUGGUAC |  |  | 179 | 71.9
25 | GGACUUCCUGAGGAUAUGAAUCAACAUAUAGCUUUAGAAGGCAGGACAUGAGGAUCACCCAUGUGAACUCUUUC | 49.8 | 57.6 |  | 
26 | AAAAGCUCAGGAUAUACGGUCUGUUGUUGAGAAAUAUCGAAACAUGAGGAUCACCCAUGUAGAAGGGAGCGAAA | 223 | 599 |  | 
27 | GAUCAAAACACUCCUUACACUACAUGAGGAUCACCCAUGUAGCAGGAUAUCGUUGCUCCUCGCUGCGAGAAGGGCUACGGGCGG | 8.02 | 13.8 |  | 
28 | GUUGUUUCUGAGGAUAUUAUUUUUUUCGAUUGAUAAGAAGGCAGUACAUGAGGAUCACCCAUGUGGGUUGUCUG | 37.2 | 150 |  | 
29 | CGAAGAGGAAGUGAAAGGCGGGACAGAAGGGCACCGGGUCAGCGUCACAUGAGGAUCACCCAUGUGCAGGAUAUGUCGACCCAC | 6.54 | 30.4 |  | 
30 | UAGAUGUGAGGAUAUGGUAAAGAUAGAAUGAUGAAAGAACUCCAGAAGGCACAUGAGGAUCACCCAUGUAGAUG | 26.9 | 55 |  | 
31 | UCGUCCUCGUGCUAGGAUAUCCAUCGUAAAACAUGAGGAUCACCCAUGUAGAAAUGCGCCUACGAGGAGAAGGAGCGAUGUGGAU |  |  | 20.6 | 15.2
32 | CUGGGAUCAGUAGGAUAUGCCGGACAUGAGGAUCACCCAUGUAAGGCGUGCUUCCCUCGCGUGCGGCAGAAGGGCUGCAUCACA | 32.7 | 35.4 |  | 
33 | AUAAAACGAGGAUAUGCUGGGCUUCUGUGAUGCAUAUGCUCACAUGAGGAUCACCCAUGUAGAAGGUGUAAAAU | 278 | 289 |  | 
34 | GGAAUAAAUGCAGGAUAUACGUGGAAAGCCCUCAACAUGAGGAUCACCCAUGUAGAAGGGCAUCUCCCGACCGAAGCGGAUCUC | 4.41 | 4.82 |  | 
35 | CCAGAUAUGUGAGGAUAUAGAGUGGAAUACACUCUAGAAGGUAUGUGAAAACAUGAGGAUCACCCAUGUCAUUGAUUAUCUGGA |  |  | 26 | 27.5
36 | AGGUAGCAAGGAUAUACAUGAGGAUCACCCAUGUAAAUGCACGUUUAGGCCCUGCUAUGUAGAAGGUGCACCCG | 17.3 | 16.8 |  | 
37 | GGGAAGUUAGGAUAUGCUGCUCGUCACUUGCGUGAUGAGUAGCAGAAGGGACAUGAGGAUCACCCAUGUAAAGA | 41.6 | 26.2 |  | 
38 | UGGUACUAGGGAGGAUAUGGGAAGAUACAUGAGGAUCACCCAUGUUUAAGAAUGCCGUGAGGCAACUAGAAGGCCCUAGUACCU |  |  | 505 | 18.8
39 | GCGUCAGAAUUAAUUGUGACAGACAGAAGGCAAUAGUUCAUGUCAGACAUGAGGAUCACCCAUGUUGAGGAUAUGUAUUUACAC | 6.05 | 6.29 |  | 
40 | GGUGCGUUUGUGAGGAUAUGCUGGUCCUUGGAUCGGCAGAAGGCACAUGAGGAUCACCCAUGUGGUGUCGUACC | 310 | 29.6 |  | 
41 | UUUACAUGAGGAUCACCCAUGUAUAGAACGGUUAAUUAAAGUGAGGAUAUACAUAAUUUUAUAUUGUAGAAGGCACUGGGUACA |  |  | 14.3 | 17.5
42 | ACAUGAGGAUCACCCAUGUUAUCCGGGACUUCAAUUGUUUCUAGAAGGCUGUCUGCUUGUUAGUCAGAGGAUAUAGAAUCAAAU | 11.4 | 11 |  | 
